Test results taken from ChEMBL document CHEMBL3098010, “Synthesis and biological evaluation of 3-hydroxymethyl-5-(1H-1,2,3-triazol) isoxazolidines” (Bioorg Med Chem, 2013).
Active and inactive are the calls of the source. No cut-off for these calls is given here.

Key:
FTC-133 [1] = assay: Induction of apoptosis in human FTC-133 cells assessed as caspase-3 positive cells at 5 uM after 24 hrs by immunohistochemical analysis; assay type: functional, cell-based
Outline: (§1)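 Cells on chamber slides are treated 24 h with 5 µM compound, then fixed in 4% paraformaldehyde for 20 min. Unspecific sites are blocked with 1% NGS for 1 h, then cells are incubated overnight at 37 °C with mouse anti-caspase-3 (1:200) and a TRITC anti-mouse secondary. Caspase-3-positive cells are counted by fluorescence microscopy in four fields per coverslip across four experiments.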

8305C [2] = assay: Induction of apoptosis in human 8305C cells assessed as caspase-3 positive cells at 5 uM after 24 hrs by immunohistochemical analysis; assay type: functional, cell-based; outline: as §1
FTC-133 [3] = assay: Cytotoxicity against human FTC-133 cells after 24 hrs by MTT assay; assay type: functional, cell-based; conditions: FTC-133, 24 h
Outline: (§2)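 FTC-133 (DMEM, 2 mM GlutaMAX, 10% FBS) and 8305C (MEM, 2 mM GlutaMAX, 10% FBS, 1% non-essential amino acids) cells are exposed to compound at 0.5–20 µM for 24 h at 37 °C, 5% CO2. MTT is added (20 µL of 0.5% in PBS, pH 7.4) for 1 h, then dissolved in DMSO and read at 570 nm. IC50 is taken graphically from dose–effect curves. Mean of four independent experiments in triplicate.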

8305C [4] = assay: Cytotoxicity against human 8305C cells after 24 hrs by MTT assay; assay type: functional, cell-based; outline: as §2
FTC-133 [5] = assay: Induction of apoptosis in human FTC-133 cells assessed as DNA fragmentation at 5 uM after 24 hrs by TUNEL assay (reference value: 3 +/- 1%); assay type: functional
8305C [6] = assay: Induction of apoptosis in human 8305C cells assessed as DNA fragmentation at 5 uM after 24 hrs by TUNEL assay (reference value: 2 +/- 1%); assay type: functional

| Compound | Activity (FTC-133 [1]) | Activity (8305C [2]) | IC50 (FTC-133 [3]) [µM] | IC50 (8305C [4]) [µM] | Activity (FTC-133 [5]) [%] | Activity (8305C [6]) [%] |
| --- | --- | --- | --- | --- | --- | --- |
| CN1O[C@@H](n2cc(-c3ccc(F)cc3)nn2)C[C@@H]1CO | Active | Active | 6.07 | 6.76 | – | – |
| COc1ccc(-c2cn([C@@H]3C[C@H](CO)N(C)O3)nn2)cc1 (relative stereo) | Active | Active | 6.48 | 7.18 | – | – |
| CN1O[C@@H](n2cc(-c3ccccc3)nn2)C[C@@H]1CO (relative stereo) | Active | Active | 6.03 | 7.14 | – | – |
| CN1O[C@H](n2cc(-c3ccccc3)nn2)C[C@@H]1CO (relative stereo) | Active | Active | 6.33 | 8.76 | – | – |
| CN1O[C@@H](n2ccnn2)C[C@@H]1CO (relative stereo) | Active | Active | 6.53 | 7.96 | – | – |
| CN1O[C@H](n2ccnn2)C[C@@H]1CO (relative stereo) | Active | Active | 6.3 | 8.13 | – | – |
| CCCc1cn([C@H]2C[C@H](CO)N(C)O2)nn1 (relative stereo) | Active | Active | 3.87 | 5.82 | 95 | 90 |
| CCCc1cn([C@@H]2C[C@H](CO)N(C)O2)nn1 (relative stereo) | Active | Active | 4.71 | 6.87 | – | – |
| COc1ccc(-c2cn([C@H]3C[C@H](CO)N(C)O3)nn2)cc1 (relative stereo) | Active | Active | 7 | 8.01 | – | – |
| CCCCCc1ccc(-c2cn([C@H]3C[C@H](CO)N(C)O3)nn2)cc1 (relative stereo) | Active | Active | 3.95 | 5.96 | – | – |
| CCCCCc1ccc(-c2cn([C@@H]3C[C@H](CO)N(C)O3)nn2)cc1 (relative stereo) | Active | Active | 4.49 | 6.24 | – | – |
| CN1O[C@H](n2cc(-c3ccc(F)cc3)nn2)C[C@@H]1CO (relative stereo) | Active | Active | 5.85 | 6.85 | – | – |
| Nc1ccn([C@@H]2O[C@H](CO)[C@@H](O)C2(F)F)c(=O)n1 [GEMCITABINE] | Active | Active | 3.36 | 4.53 | – | – |
